Measurements published in ChEMBL document CHEMBL4665780, “Synthesis of flutamide-conjugates” (Bioorg Med Chem Lett, 2020).

What was measured:
HCT-15 = experiment: Anticancer activity against human HCT-15 cells assessed as inhibition of cell growth incubated for 48 hrs by MTT assay; type: functional, cell-based; conditions: HCT-15, 48 h
Method in brief: (§1)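 MTT assay against a panel of human cancer lines (U-251 glioblastoma, PC-3 prostatic adenocarcinoma, K-562 chronic myelogenous leukemia, HCT-15 colorectal adenocarcinoma) and monkey kidney fibroblasts (COS-7). Cells were exposed to compounds for 48 h. IC50 (µM) came from MTT readings as the mean ± SD of two independent trials, each run in triplicate.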

COS-7 = experiment: Anticancer activity against African green monkey COS7 cells assessed as inhibition of cell growth incubated for 48 hrs by MTT assay; type: cell-based; conditions: Chlorocebus aethiops, COS-7, 48 h; method in brief: as §1
K562 = experiment: Anticancer activity against human K562 cells assessed as inhibition of cell growth incubated for 48 hrs by MTT assay; type: functional, cell-based; conditions: K562, 48 h; method in brief: as §1
PC-3 = experiment: Anticancer activity against human PC-3 cells assessed as inhibition of cell growth incubated for 48 hrs by MTT assay; type: functional, cell-based; conditions: PC-3, 48 h; method in brief: as §1
U-251 = experiment: Anticancer activity against human U-251 cells assessed as inhibition of cell growth incubated for 48 hrs by MTT assay; type: functional, cell-based; conditions: U-251, 48 h; method in brief: as §1

SMILES | IC50 (HCT-15) | IC50 (COS-7) | IC50 (K562) | IC50 (PC-3) | IC50 (U-251)
CCCCCCCCCCCCOc1cc(OCCCCCCCCCCCC)cc(C(=O)NCCN)c1 | > 1000 µM | > 1000 µM | > 1000 µM | > 1000 µM | > 1000 µM
CC(C)C(=O)N(CC(=O)NCCN)c1ccc([N+](=O)[O-])c(C(F)(F)F)c1 | > 100 µM | 15.2 µM | 18 µM | 20.1 µM | 24.1 µM
CCCCCCCCCCCCOc1cc(OCCCCCCCCCCCC)cc(C(=O)NCCNC(=O)CN(C(=O)C(C)C)c2ccc([N+](=O)[O-])c(C(F)(F)F)c2)c1 | 19.2 µM | > 1000 µM | 15.4 µM | 13.3 µM | 14.3 µM
CCCCCCCCCCCCOc1cc(OCCCCCCCCCCCC)cc(C(=O)OC)c1 | > 1000 µM | > 1000 µM | > 1000 µM | > 1000 µM | > 1000 µM
CCCCCCCCCCCCOc1cc(OCCCCCCCCCCCC)cc(C(=O)NCCN(CCC(=O)NCCNC(=O)CN(C(=O)C(C)C)c2ccc([N+](=O)[O-])c(C(F)(F)F)c2)CCC(=O)NCCNC(=O)CN(C(=O)C(C)C)c2ccc([N+](=O)[O-])c(C(F)(F)F)c2)c1 | 22.4 µM | > 1000 µM | 6.79 µM | 7.16 µM | 8.59 µM
COC(=O)CN(C(=O)C(C)C)c1ccc([N+](=O)[O-])c(C(F)(F)F)c1 | > 100 µM | 12.1 µM | 14.1 µM | 19.1 µM | 20.1 µM
CCCCCCCCCCCCOc1cc(OCCCCCCCCCCCC)cc(C(=O)NCCN(CCC(=O)OC)CCC(=O)OC)c1 | > 1000 µM | > 1000 µM | > 1000 µM | > 1000 µM | > 1000 µM
CC(C)C(=O)Nc1ccc([N+](=O)[O-])c(C(F)(F)F)c1 [FLUTAMIDE] | > 100 µM | 51.5 µM | 29.2 µM | 20.3 µM | 22.1 µM
